Source: PubChem BioAssay (Broad Institute)
GSK3 alpha inh – blockers of GSK3A enzyme activity – biochemical, luminescence, cell-free homogeneous, HTS, primary screen; 320,000 compounds, 0.1% hits; GSK-3 alpha kinase, ADP-Glo luminescence, 60 min; inhibition, % at 10 µM;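 active = more than half of replicates show inhibition above 20%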;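 also: GST-tagged GSK-3 alpha with peptide substrate and 25 µM ATP; 0% = DMSO neutral wells and 100% = GW8510 positive control wells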
GSK3beta inhib – human GSK3beta kinase inhibitors, primary screen, biochemical, cell-free homogeneous, HTS; 300,000 compounds, 0.038% hits; activity score (negative = inhibition), % at 10 µM; GST-GSK3beta kinase, ADP-Glo luminescence, 60 min; hits give low values; Glycogen synthase kinase-3 beta (Homo sapiens), P49841;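 active = more than half of replicate wells score below -50%, meaning over 50% inhibition versus plate controls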;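 also: 0% = median DMSO wells and -100% = median GW8510 positive control wells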
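Test system – GST-tagged human GSK3beta kinase, cell-free · Incubation – 60 min enzyme reaction, room temperature · Signal – ADP-Glo luminescence · Also added – peptide substrate and ATP at 25 µM · Controls – DMSO neutral wells and GW8510 at 20 µM as positive · Buffer or medium – Tris/MgCl2 kinase buffer · Measure – Luminescence-derived activity versus plate DMSO and GW8510 wells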
CDK5 inh – inhibitors of human CDK5/p35 kinase, primary screen, biochemical, single concentration; AID 488839, 2010; Cyclin-dependent kinase 5 (Homo sapiens) + Cyclin-dependent kinase 5 activator 1 (Homo …; 330,000 compounds, 0.01% hits; inhibition, % at 10 µM; Recombinant CDK5/p35, ADP-Glo luminescence, 60 min;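 active = highest replicate inhibition of at least 50% and at least 75% of replicates reaching 50%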;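 also: plate controls were DMSO neutral control for no effect and GW8510 at 10 µM for full effect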
STK33 kinase inh – inhibitors of purified STK33 kinase, primary screen, biochemical, ADP-Glo luminescence, homogeneous, cell-free. inhibition, % at 10 µM. Serine/threonine-protein kinase 33 (Homo sapiens), Q9BYT3. MBP phosphorylation. 320,000 compounds, 0.073% hits. AID 2661, 2010;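 active = inhibition at or above 25%, using the most active replicate where run in duplicate; inactive = inhibition below 25%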
Target sequence (Q9BYT3 whole entry, looked up): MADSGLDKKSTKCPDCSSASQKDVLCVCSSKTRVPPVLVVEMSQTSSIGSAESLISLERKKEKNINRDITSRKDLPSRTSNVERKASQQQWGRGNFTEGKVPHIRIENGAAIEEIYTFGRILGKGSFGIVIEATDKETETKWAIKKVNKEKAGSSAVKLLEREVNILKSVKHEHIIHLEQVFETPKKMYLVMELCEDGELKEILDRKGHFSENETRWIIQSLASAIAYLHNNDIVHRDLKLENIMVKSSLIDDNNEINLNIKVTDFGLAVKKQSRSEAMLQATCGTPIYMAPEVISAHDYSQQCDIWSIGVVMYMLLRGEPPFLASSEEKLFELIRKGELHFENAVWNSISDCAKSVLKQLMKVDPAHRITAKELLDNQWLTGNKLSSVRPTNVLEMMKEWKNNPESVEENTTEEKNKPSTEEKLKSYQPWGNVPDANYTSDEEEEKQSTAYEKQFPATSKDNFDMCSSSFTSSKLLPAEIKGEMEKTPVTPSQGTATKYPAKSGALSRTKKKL
Dyrk1A ADPGlo – rat Dyrk1A kinase inhibitors, primary screen, biochemical, single point, plate reader; Dual specificity tyrosine-phosphorylation-regulated kinase 1A (Rattus norvegicus), Q63470; ADP-Glo luminescence, NFATc1 peptide; inhibition, % at 12.5 µM; 310,000 compounds, 0.43% hits; in the data active = inhibition above about 50%;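 also: plate controls were vehicle with enzyme for no effect and no enzyme for full effect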
Dyrk1A artifact – ADP-Glo luciferase interference without Dyrk1A, dose response, artefact control for Dyrk1A inhibitor project, biochemical, luminescence, cherry-pick, set 02 | AC50, µM (series often up to 12 µM), for inactives: at the top dose activity change, negative = inhibition | ADP-Glo luciferase artifact assay, no Dyrk1A | 1,300 tested, under 10 active | shares compounds with Dyrk1A ADPGlo | AID 588348, 2011;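 active = fitted half-maximal dose AC50 no more than ten times the top valid tested dose, with luminescence dropping as dose rises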
* = called active by the depositor; · = no result given. This excerpt belongs to a sample that is enriched for hits.

SMILES | GSK3 alpha inh | GSK3beta inhib | CDK5 inh | STK33 kinase inh | Dyrk1A ADPGlo | Dyrk1A artifact
O=C1NC(=O)C(c2ccccc2[N+](=O)[O-])=C1Nc1ccc(O)c(Cl)c1 | · | · | 66* | 14 | 87* | 7%
NNc1nc2c(Cl)ccc(Cl)c2s1 | -3 | 0 | 2 | -1 | 57* | 8%
CC(C)NS(=O)(=O)c1ccc(OCC(=O)N(C)Cc2ccccc2)cc1 | 4 | 0 | 1 | 5 | 83* | 5%
Cc1cnc(C(=O)OCC(=O)c2ccc(F)c(F)c2)cn1 | -5 | 1 | 0 | -1 | -5 | ·
COc1ccc(OC)c(C2=Nn3c(nnc3-c3ccco3)SC2)c1 | 5 | 1 | 1 | -1 | 74* | 9%
N#CCC(N)=C(C#N)C#N | 10 | -3 | 0 | 2 | 69* | 8%
COc1ccc(OC)c(C2CC(=O)Nc3n[nH]c(-c4ccccc4)c32)c1 (centres undefined) | 18 | -7 | 1 | 1 | 3 | ·
Cc1ccccc1NC1=C/C(=N\S(=O)(=O)c2cccs2)c2ccccc2C1=O | · | -1 | 2 | 0 | 2 | ·
Cc1ccc(N2CCN(c3ccc(NC(=O)CCC(=O)O)cc3)CC2)cc1 | 0 | 0 | -2 | 0 | -2 | ·
COc1ccc(Oc2ccc(C(F)(F)F)cc2N)cc1 | -1 | -6 | 0 | -2 | · | ·
CC(=O)Nc1ccc(Nc2cc(C)nc3c(-c4ccccc4)cnn23)cc1 | 0 | · | 0 | 6 | 55* | 8%
N#CCCn1cc(/C=N/O)c(-c2ccccc2)n1 | 11 | · | 4 | 0 | 8 | ·
CS(=O)(=O)Nc1ccc(-c2cc(/C=C3\SC(N)=NC3=O)c[nH]c2=O)cc1 | 37 | -2 | 8 | 39* | 86* | 8%
COCCC1CCCCN1C(=O)c1cc(COc2ccc(-n3cncn3)cc2)on1 (centres undefined) | 0 | 1 | -1 | -1 | · | ·
S=c1sc2ccccc2n1CCc1ccncc1 | 35 | -20 | 0 | 9 | 62* | 10%
O=c1[nH]c(/C=C2\C=Nc3ccccc32)c(O)n1Cc1ccccc1F | -1 | 0 | -1 | -2 | 1 | ·
Nc1nc2ccc([N+](=O)[O-])cc2[nH]1 | -1 | -1 | 1 | 10 | 55* | 7%
COc1ccc(-n2sc3c(c2=S)-c2cc(OC)ccc2NC3(C)C)cc1 | -1 | 1 | 1 | -1 | 1 | ·
CSc1nc(-c2cccs2)c(C#N)c(=O)[nH]1 | 1 | 3 | 0 | 1 | 48 | ·
Clc1cccc(Cc2nn[nH]n2)c1 | -9 | 3 | 0 | 3 | 59* | 11%
CSCC(=O)Nc1nc(-c2ccc3c(c2)OCCO3)cs1 | 2 | -3 | -1 | 0 | 68* | 8%
CCOC(=O)c1nnn(-c2nonc2N)c1-c1cccc2ccccc12 | 12 | -5 | 2 | 2 | -3 | ·
O=c1c(O)c(-c2ccccc2)oc2cc(O)cc(O)c12 | · | · | 1 | · | 75* | 6%
O=C1CCN2C=Nc3cccc4ccc1c2c34 | 16 | -16 | 7 | 9 | 73* | 12%
O=C(Nc1ccc2cn[nH]c2c1)c1ccccc1F | -1 | -4 | 2 | -2 | 54* | 10%
Cc1ccnc(Nc2nc(-c3ccc(O)c(O)c3)cs2)c1 | 8 | · | 6 | 10 | 54* | 6%
COc1ccc(C(=O)Nc2ccnc(-c3cccnc3)n2)cc1 | 1 | -13 | 3 | 0 | 31 | ·
COc1ccc(C(=O)N/C(=C\c2cn(C)c3ccccc23)C(=O)NCCCn2ccnc2)cc1OC | 2 | -2 | -1 | 1 | 2 | ·
